From ChEMBL document CHEMBL4819068, “Novel potent bifunctional carboxylesterase inhibitors based on a polyfluoroalkyl-2-imino-1,3-dione scaffold” (Eur J Med Chem, 2021)
Calls of active or inactive are those of the source. The calls are words filed in the database; no cut-off is given here.

What was measured:
Acetylcholinesterase [1] = molecular target: T1, Acetylcholinesterase (Homo sapiens, UniProt P22303); test: Inhibition of human erythrocyte AChE at 20 uM using acetylthiocholine iodide as substrate preincubated for 10 mins followed by substrate addition by Ellman's method relative to control
T1 sequence (P22303 whole entry): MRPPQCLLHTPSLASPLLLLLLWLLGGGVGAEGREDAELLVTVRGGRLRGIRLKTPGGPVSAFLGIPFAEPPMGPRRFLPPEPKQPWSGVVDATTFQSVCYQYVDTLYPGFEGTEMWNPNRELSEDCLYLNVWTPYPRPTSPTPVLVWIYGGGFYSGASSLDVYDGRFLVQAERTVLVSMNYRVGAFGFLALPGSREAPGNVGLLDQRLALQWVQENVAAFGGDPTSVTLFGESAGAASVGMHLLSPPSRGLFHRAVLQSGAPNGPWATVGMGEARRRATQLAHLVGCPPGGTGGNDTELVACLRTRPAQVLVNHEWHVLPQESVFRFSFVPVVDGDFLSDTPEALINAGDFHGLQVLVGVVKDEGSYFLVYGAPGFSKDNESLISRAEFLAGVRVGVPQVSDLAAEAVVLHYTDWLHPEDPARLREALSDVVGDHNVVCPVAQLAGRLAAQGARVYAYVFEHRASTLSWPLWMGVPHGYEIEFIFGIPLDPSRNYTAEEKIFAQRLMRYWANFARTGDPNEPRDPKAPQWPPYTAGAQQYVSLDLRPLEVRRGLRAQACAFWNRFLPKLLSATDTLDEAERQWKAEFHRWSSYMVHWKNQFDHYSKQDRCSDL
Summary of the method: (§1)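 Single-point screen at 20 μM in 0.1 M K/Na phosphate pH 7.5, 25 °C; 0.02 unit/mL enzyme, 1 mM ATCh (AChE) or BTCh (BChE), 0.33 mM DTNB; 2% DMSO final; 10 min preincubation then substrate; activity relative to inhibitor-free control; three separate experiments.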

[2] = molecular target: Cholinesterase (Equus caballus) (UniProt P81908); test: Inhibition of equine serum BuChE at 20 uM using […] as substrate preincubated for 10 mins followed by substrate addition by Ellman's method relative to control; summary of the method: as §1
Sequence of Cholinesterase (Equus caballus) (P81908 whole entry): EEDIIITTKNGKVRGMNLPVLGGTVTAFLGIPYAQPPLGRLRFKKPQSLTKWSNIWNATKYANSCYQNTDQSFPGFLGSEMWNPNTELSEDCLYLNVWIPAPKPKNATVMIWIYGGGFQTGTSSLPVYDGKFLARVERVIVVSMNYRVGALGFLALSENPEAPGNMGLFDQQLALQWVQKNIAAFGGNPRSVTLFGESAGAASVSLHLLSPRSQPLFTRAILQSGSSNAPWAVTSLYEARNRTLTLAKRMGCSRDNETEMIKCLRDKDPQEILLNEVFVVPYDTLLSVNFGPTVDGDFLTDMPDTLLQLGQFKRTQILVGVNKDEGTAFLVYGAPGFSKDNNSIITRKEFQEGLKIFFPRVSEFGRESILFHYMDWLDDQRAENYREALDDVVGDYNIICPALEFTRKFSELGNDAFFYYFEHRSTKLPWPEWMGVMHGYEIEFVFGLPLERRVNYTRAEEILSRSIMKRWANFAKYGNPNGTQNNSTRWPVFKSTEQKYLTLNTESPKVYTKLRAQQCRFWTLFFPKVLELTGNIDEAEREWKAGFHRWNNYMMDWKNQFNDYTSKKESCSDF

Acetylcholinesterase [3] = molecular target: T1, Acetylcholinesterase; test: Inhibition of human erythrocyte AChE using acetylthiocholine iodide as substrate preincubated for 10 mins followed by substrate addition by Ellman's method
Liver carboxylesterase [4] = molecular target: T2, Liver carboxylesterase (Sus scrofa, UniProt Q29550); test: Inhibition of porcine liver carboxylesterase using 4-NPA as substrate preincubated for 10 mins followed by substrate addition by spectrophotometric analysis; type: tissue-based
T2 sequence (Q29550 whole entry): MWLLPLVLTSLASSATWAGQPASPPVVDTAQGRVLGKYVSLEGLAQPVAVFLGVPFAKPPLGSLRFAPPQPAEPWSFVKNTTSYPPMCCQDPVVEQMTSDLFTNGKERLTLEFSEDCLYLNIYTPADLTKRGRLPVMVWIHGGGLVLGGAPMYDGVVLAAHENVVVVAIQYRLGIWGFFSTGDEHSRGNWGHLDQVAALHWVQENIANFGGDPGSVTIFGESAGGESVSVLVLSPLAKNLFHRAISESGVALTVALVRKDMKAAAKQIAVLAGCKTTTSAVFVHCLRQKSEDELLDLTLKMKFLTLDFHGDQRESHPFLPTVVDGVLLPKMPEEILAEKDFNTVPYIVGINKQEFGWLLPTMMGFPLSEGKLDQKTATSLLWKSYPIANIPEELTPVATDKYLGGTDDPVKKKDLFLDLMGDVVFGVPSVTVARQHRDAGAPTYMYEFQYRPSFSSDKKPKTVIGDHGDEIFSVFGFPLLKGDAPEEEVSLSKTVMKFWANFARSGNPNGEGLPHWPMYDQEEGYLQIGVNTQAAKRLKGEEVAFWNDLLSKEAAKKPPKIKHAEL
Summary of the method: (§2)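 Porcine liver CES, 0.02 unit/mL, in 0.1 M K/Na phosphate pH 8.0, 25 °C; compound in DMSO (2% v/v final) preincubated 10 min, then 1 mM 4-nitrophenyl acetate; 4-nitrophenol read at 405 nm, enzyme-free blanks. Screening at 20 μM in three separate experiments; IC50 from eight concentrations between 10^-12 and 10^-4 M, residual activity relative to inhibitor-free control.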

Liver carboxylesterase 1 = molecular target: T3, Liver carboxylesterase 1 (Homo sapiens, UniProt P23141); test: Inhibition of human recombinant CES1 expressed in baculovirus infected BTI insect cells using 4-NPA as substrate by spectrophotometric analysis
T3 sequence (P23141 whole entry): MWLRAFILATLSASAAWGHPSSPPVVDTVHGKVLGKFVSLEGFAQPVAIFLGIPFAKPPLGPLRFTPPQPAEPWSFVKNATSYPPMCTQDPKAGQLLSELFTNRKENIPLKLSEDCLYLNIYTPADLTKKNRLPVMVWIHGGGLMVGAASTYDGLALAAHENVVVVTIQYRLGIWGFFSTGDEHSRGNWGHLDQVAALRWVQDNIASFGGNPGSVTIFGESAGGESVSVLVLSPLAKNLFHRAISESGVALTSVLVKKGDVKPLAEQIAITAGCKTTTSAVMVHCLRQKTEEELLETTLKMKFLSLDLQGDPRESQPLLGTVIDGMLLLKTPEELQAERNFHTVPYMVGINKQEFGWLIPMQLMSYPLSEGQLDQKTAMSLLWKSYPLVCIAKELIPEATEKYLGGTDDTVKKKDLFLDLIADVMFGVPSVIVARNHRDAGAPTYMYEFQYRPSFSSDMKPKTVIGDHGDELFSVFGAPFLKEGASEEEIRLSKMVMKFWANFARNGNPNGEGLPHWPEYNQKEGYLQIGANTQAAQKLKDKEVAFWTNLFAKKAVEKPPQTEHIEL
Summary of the method: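 Recombinant hCES1 (baculovirus/BTI insect cells), 0.02 unit/mL, in 0.1 M K/Na phosphate pH 7.4, 25 °C; compound (DMSO, 2% v/v final) preincubated 10 min, then 1 mM 4-nitrophenyl acetate added; 4-nitrophenol release read at 405 nm against enzyme-free blank. IC50 from eight concentrations (10^-12–10^-4 M) relative to inhibitor-free control.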

[5] = Acute toxicity in ip dosed CD-1 mouse observed for 14 days; type: organism-based; settings: in vivo, time 14 day
Summary of the method: (§3)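 CD-1 mice given compound intraperitoneally in 2% (w/v) starch mucilage, three animals per dose group; lethality observed over 14 days; procedure based on OECD recommendations.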

[6] = Antioxidant activity assessed as trolox equivalent of ABTS radical cation scavenging activity incubated for 24 hrs by UV-Vis spectrophotometric analysis; type: functional
Cholinesterase [7] = molecular target: T4, Cholinesterase (Equus caballus, UniProt P81908); test: Inhibition of equine serum BuChE using […] as substrate preincubated for 10 mins followed by substrate addition by Ellman's method
T4 sequence (P81908 whole entry): as the sequence (P81908 whole entry) above

[8] = Cytotoxicity against human FetMSC cells assessed as reduction in cell viability after 72 hrs by MTT assay; type: cell-based
Summary of the method: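 Human fetal MSC (bone-marrow fibroblast-like, nonimmortalized; ≤10–15 passages) grown in F12/DMEM with 10% FBS, 3 mM L-glutamine, penicillin/streptomycin. Seeded at 6×10^3 cells/well; after 24 h, medium replaced with compound at 100, 250, 500 μM for 72 h; controls 0.1% DMSO. MTT 0.5 mg/ml for 4 h, formazan dissolved in DMSO, read at 570 nm; control = 100%.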

[9] = Antioxidant activity assessed as decrease in ABTS radical cation scavenging activity incubated for 24 hrs by UV-Vis spectrophotometric analysis; type: functional
Liver carboxylesterase [10] = molecular target: T2, Liver carboxylesterase; test: Inhibition of porcine liver carboxylesterase at 20 uM using 4-NPA as substrate preincubated for 10 mins followed by substrate addition by spectrophotometric analysis relative to control; type: tissue-based; settings: pig, probe 4-NPA; summary of the method: as §2
[11] = Acute toxicity in CD-1 mouse assessed as effect on mouse death at 600 mg/kg, ip measured after 14 days; type: organism-based; settings: in vivo, 336 h, time 14 day; summary of the method: as §3
Liver carboxylesterase [12] = molecular target: T2, Liver carboxylesterase; test: Competitive inhibition of porcine liver carboxylesterase by double reciprocal Lineweaver-Burk plot analysis; type: tissue-based
Summary of the method: (§4)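 Porcine liver CES residual activity measured with 3 increasing inhibitor concentrations and 5–6 decreasing 4-nitrophenyl acetate concentrations after 10 min preincubation at 25 °C; parallel inhibitor-free controls. Initial velocities plotted as Lineweaver–Burk double-reciprocal plots to derive mechanism and steady-state inhibition constants; each experiment in triplicate.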

Liver carboxylesterase [13] = molecular target: T2, Liver carboxylesterase; test: Non-competitive inhibition of porcine liver carboxylesterase by double reciprocal Lineweaver-Burk plot analysis; type: tissue-based; settings: pig; summary of the method: as §4
Acetylcholinesterase [14] = molecular target: T1, Acetylcholinesterase; test: Non-competitive inhibition of human erythrocyte AChE by double reciprocal Lineweaver-Burk plot analysis
Summary of the method: (§5)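 Residual activity measured with 3 increasing inhibitor concentrations and 5–6 decreasing substrate concentrations (ATCh for AChE, BTCh for BChE), DTNB read-out, 0.1 M K/Na phosphate pH 7.5, 25 °C; 10 min enzyme–inhibitor preincubation before substrate; no-inhibitor parallel control; triplicate; mechanism from Lineweaver-Burk plots.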

Acetylcholinesterase [15] = molecular target: T1, Acetylcholinesterase; test: Competitive inhibition of human erythrocyte AChE by double reciprocal Lineweaver-Burk plot analysis; summary of the method: as §5
[16] = molecular target: Cholinesterase (Equus caballus) (UniProt P81908); test: Non-competitive inhibition of equine serum BuChE by double reciprocal Lineweaver-Burk plot analysis; summary of the method: as §5
Cholinesterase [17] = molecular target: T4, Cholinesterase; test: Competitive inhibition of equine serum BuChE by double reciprocal Lineweaver-Burk plot analysis; summary of the method: as §5

Compound | inhibition (Acetylcholinesterase [1]) | inhibition [2] | IC50 (Acetylcholinesterase [3]) [µM] | IC50 (Liver carboxylesterase [4]) [µM] | IC50 (Liver carboxylesterase 1) [µM] | Activity [6] | IC50 (Cholinesterase [7]) [µM] | IC50 [9] [µM] | further results
O=[N+]([O-])c1ccc(OP(=O)(O)Oc2ccc([N+](=O)[O-])cc2)cc1 | inactive | inactive |  |  |  |  |  |  | 
CCOC(=O)/C(=N\Nc1ccc(Br)cc1)C(=O)C(F)(F)F |  |  | 1.36 | 0.00514 | 0.0153 | 0.53 | 2.02 | 36.3 | LD50 at 336 h [5]: 300 mg/kg; IC50 [8]: > 500 µM
CCOC(=O)/C(=N\Nc1cccc(C)c1)C(=O)C(F)(F)F |  |  | 30.4 | 0.00727 | 0.00517 | 0.85 | 38.1 | 25.4 | LD50 at 336 h [5]: 300 mg/kg; IC50 [8]: > 500 µM
Cc1ccc(N/N=C(\C(=O)c2ccccc2)C(=O)C(F)(F)F)cc1 | 9.1% | 19.4% |  | 5.54 |  | 1.7 |  | 12.8 | 
COC(=O)/C(=N\Nc1ccc(C)cc1)C(=O)C(F)F | 5.8% | 2.3% |  | 1.57 |  | 0.38 |  | 52.6 | IC50 [8]: > 500 µM
CCOC(=O)/C(=N\Nc1ccc(F)cc1)C(=O)C(F)(F)F |  |  | 2.67 | 0.00716 | 0.0223 | 0.6 | 11.3 | 35.3 | IC50 [8]: > 500 µM
CCOC(=O)/C(=N\Nc1ccc(C)cc1)C(C)=O | 6.8% | inactive |  |  |  | 0.38 |  | 52.4 | inhibition at 20 µM (Liver carboxylesterase [10]): 12.1%
COC(=O)/C(=N\Nc1ccc(OC)cc1)C(=O)C(F)(F)C(F)(F)C(F)(F)F | 7.1% | 21.2% |  | 0.103 | 0.111 | 0.4 |  | 50.3 | 
CCOC(=O)/C(=N\Nc1ccc(OC)cc1)C(=O)C(F)(F)F |  | 24.3% | 4.62 | 0.0131 | 0.00429 | 1 |  | 19.3 | 
COC(=O)/C(=N\Nc1ccc(OC)cc1)C(=O)C(F)(F)F |  |  | 30.3 | 0.0467 | 0.0213 | 0.97 | 49.6 | 22.5 | 
COC(=O)/C(=N\Nc1ccccc1[N+](=O)[O-])C(=O)C(F)(F)F |  |  | 20.9 | 0.00765 | 0.102 | 0.03 | 45.1 |  | LD50 at 336 h [5]: 300 mg/kg; IC50 [8]: > 500 µM
CCOC(=O)/C(=N\Nc1ccc(C)cc1)C(=O)C(F)(F)C(F)(F)C(F)(F)F | 23.6% |  |  | 0.102 |  | 0.3 | 42.1 | 62.3 | 
CCOC(=O)/C(=N\Nc1ccc(C)cc1)C(=O)C(F)(F)C(F)(F)F | 11.5% |  |  | 0.164 | 0.0474 | 0.36 | 31.1 | 55.2 | 
CCOC(=O)/C(=N\Nc1ccccc1)C(=O)C(F)(F)F |  |  | 3.22 | 0.00614 | 0.0061 | 0.8 | 8.42 | 26.7 | Activity [11]: Non-Toxic; LD50 at 336 h [5]: 600 mg/kg; IC50 [8]: > 500 µM
CCOC(=O)/C(=N\Nc1ccccc1[N+](=O)[O-])C(=O)C(F)(F)F |  |  | 0.759 | 0.00495 | 0.0241 | 0.04 | 8.06 |  | LD50 at 336 h [5]: 300 mg/kg; IC50 [8]: > 500 µM
CCOC(=O)/C(=N\Nc1ccccc1C(=O)OCC)C(=O)C(F)(F)F |  |  | 0.481 | 0.0416 |  | 0.04 | 0.122 |  | 
COC(=O)/C(=N\Nc1ccc(C)cc1)C(=O)C(F)(F)F |  |  | 28.3 | 0.0278 | 0.0163 | 0.98 | 33 | 21.2 | Ki (Liver carboxylesterase [12]): 0.014 µM; alphaKi (Liver carboxylesterase [13]): 82.2 nM; alphaKi (Acetylcholinesterase [14]): 139 µM; Ki (Acetylcholinesterase [15]): 10.1 µM; alphaKi [16]: 72.7 µM; Ki (Cholinesterase [17]): 29.2 µM
CCOC(=O)/C(=N\Nc1ccc(C)cc1)C(=O)C(F)(F)C(F)(F)C(F)(F)C(F)(F)F | 17.2% | 4% |  | 0.0893 |  | 0.26 |  | 66.6 | 
CCOC(=O)/C(=N\Nc1ccc(C(=O)OCC)cc1)C(=O)C(F)(F)F |  |  | 3.79 | 0.0471 |  | 0.1 | 19.6 | 193 | 
CCOC(=O)/C(=N\Nc1ccc(C)cc1)C(=O)C(F)F | 18.2% | 12.4% |  | 3.23 |  | 0.37 |  | 53.3 | 
CC(=O)/C(=N\Nc1ccc(C)cc1)C(=O)C(F)(F)F | 11% | 13.4% |  | 56.6 |  | 1.33 |  | 15.6 | 
Oc1ccccc1O [CATECHOL] |  |  |  |  |  | 1.2 |  | 16.4 | 
O=C1O[C@H]([C@@H](O)CO)C(O)=C1O [ASCORBIC ACID] |  |  |  |  |  | 0.98 |  | 21.6 | 
COC(=O)/C(=N\Nc1ccccc1)C(=O)C(F)(F)F |  |  | 20.1 | 0.0555 | 0.0115 | 0.78 | 14.5 | 26.6 | 
Cc1c(C)c2c(c(C)c1O)CCC(C)(C(=O)O)O2 (stereo unspecified) [TROLOX] |  |  |  |  |  | 1 |  | 20.4 | 
